# Assays:
# PC-3 = assay: Growth inhibition of human PC3 cells at 10 uM after 48 hrs by MTT assay relative to control; type: functional; conditions: PC-3, 48 h, read-out: GI
# Procedure, shortened: (§1)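 Single-concentration primary screen at 10 μM by MTT assay. Cells were NCI-sourced cancer lines grown in appropriate medium at 37 °C, 95% humidity, 5% CO2. Growth inhibition is expressed relative to control.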
# MCF7 = assay: Growth inhibition of human MCF7 cells at 10 uM after 48 hrs by MTT assay relative to control; type: functional; conditions: MCF7, 48 h, read-out: GI; procedure, shortened: as §1
# MIA PaCa-2 = assay: Growth inhibition of human MIAPaCa2 cells at 10 uM after 48 hrs by MTT assay relative to control; type: functional; conditions: MIA PaCa-2, 48 h, read-out: GI; procedure, shortened: as §1
# Caco-2 = assay: Growth inhibition of human Caco2 cells at 10 uM after 48 hrs by MTT assay relative to control; type: functional; conditions: Caco-2, 48 h, read-out: GI; procedure, shortened: as §1
# [1] = biological target: CDK9/cyclin T1 (Homo sapiens) (UniProt O60563+P50750); assay: Inhibition of CDK9/cyclin T1 (unknown origin) at 0.5 uM using YSPTSPSYSPTSPSYSPTSPKKK as substrate after 30 mins in presence of [33P]-gamma-ATP by filter binding assay relative to control; type: protein-complex assay
# HL-60 = assay: Growth inhibition of human HL60 cells at 10 uM after 48 hrs by MTT assay relative to control; type: functional; conditions: HL-60, 48 h, read-out: GI; procedure, shortened: as §1
# [2] = biological target: CDK2/Cyclin A2 (Homo sapiens) (UniProt P24941+P20248); assay: Inhibition of CDK2/cyclin A (unknown origin) at 0.5 uM using histone H1 as substrate after 30 mins in presence of [33P]-gamma-ATP by filter binding assay relative to control; type: protein-complex assay
SMILES,inhibition [1] [%],inhibition [2] [%],inhibition of growth at 10 µM (PC-3) [%],inhibition of growth at 10 µM (MCF7) [%],inhibition of growth at 10 µM (MIA PaCa-2) [%],inhibition of growth at 10 µM (Caco-2) [%],inhibition of growth at 10 µM (HL-60) [%]
Cc1cc(=O)c2c(O)c(CN3CCC(N4CCCCC4)CC3)c(O)c([C@H]3CCN(C)C[C@H]3O)c2o1,5,10,17,25,23,31,34
Cc1cc(=O)c2c(O)cc(OC/C=C/c3ccccc3)c([C@H]3CCN(C)C[C@H]3O)c2o1,8,7,18,7,11,9,21
Cc1oc2c([C@H]3CCN(C)C[C@H]3O)c(O)cc(O)c2c(=O)c1C(O)c1c(Cl)cccc1Cl (stereo partly specified),0,0,0,33,0,24,14
CCCCCCCCCC/C=C/c1c(C)oc2c([C@H]3CCN(C)C[C@H]3O)c(O)cc(O)c2c1=O,11,5,0,7,4,10,9
Cc1cc(=O)c2c(O)c(CN3CCC(c4ccccc4)CC3)c(O)c([C@H]3CCN(C)C[C@H]3O)c2o1,6,0,22,23,16,21,26
Cc1oc2c([C@H]3CCN(C)C[C@H]3O)c(O)cc(O)c2c(=O)c1C(O)c1cccc(Cl)c1 (stereo partly specified),4,0,31,5,2,4,22
COc1ccc(C(O)c2c(C)oc3c([C@H]4CCN(C)C[C@H]4O)c(O)cc(O)c3c2=O)cc1Br (stereo partly specified),0,3,0,41,3,0,23
Cc1cc(=O)c2c(O)c(CN(C)CC(=O)O)c(O)c([C@H]3CCN(C)C[C@H]3O)c2o1,0,0,20,27,16,18,23
COc1ccc(COc2cc(O)c3c(=O)cc(C)oc3c2[C@H]2CCN(C)C[C@H]2O)cc1,0,10,35,16,15,8,23
Cc1cc(=O)c2c(O)c(CN(C(C)C)C(C)C)c(O)c([C@H]3CCN(C)C[C@H]3O)c2o1,12,1,0,33,11,22,21
Cc1cc(=O)c2c(O)c(CN3CCN(C(=O)OC(C)(C)C)CC3)c(O)c([C@H]3CCN(C)C[C@H]3O)c2o1,0,2,1,16,6,21,13
Cc1cc(=O)c2c(O)c(CN3CCOCC3)c(O)c([C@H]3CCN(C)C[C@H]3O)c2o1,0,0,21,22,4,11,8
Cc1cc(=O)c2c(O)cc(OCc3ccc([N+](=O)[O-])cc3)c([C@H]3CCN(C)C[C@H]3O)c2o1,5,0,23,39,12,14,14
Cc1oc2c([C@H]3CCN(C)C[C@H]3O)c(O)cc(O)c2c(=O)c1C(O)c1csc([N+](=O)[O-])c1 (stereo partly specified),0,7,0,20,41,3,45
Cc1oc2c([C@H]3CCN(C)C[C@H]3O)c(O)cc(O)c2c(=O)c1C(O)c1cc(F)cc(F)c1 (stereo partly specified),10,2,0,25,6,10,30
Cc1cc(=O)c2c(O)c(CN3CCCCC3)c(O)c([C@H]3CCN(C)C[C@H]3O)c2o1,10,10,14,15,14,22,32
Cc1cc(=O)c2c(O)cc(OCc3ccc(Br)cc3)c([C@H]3CCN(C)C[C@H]3O)c2o1,0,0,17,14,13,13,27
Cc1oc2c([C@H]3CCN(C)C[C@H]3O)c(O)cc(O)c2c(=O)c1C(O)c1ccccc1Br (stereo partly specified),29,0,45,21,10,7,52

# Continued, in another order:
inhibition [1] [%],inhibition [2] [%],SMILES,inhibition of growth at 10 µM (PC-3) [%],inhibition of growth at 10 µM (MCF7) [%],inhibition of growth at 10 µM (MIA PaCa-2) [%],inhibition of growth at 10 µM (Caco-2) [%],inhibition of growth at 10 µM (HL-60) [%]
2,0,Cc1cc(=O)c2c(O)c(CN3CCN(C)CC3)c(O)c([C@H]3CCN(C)C[C@H]3O)c2o1,0,10,6,30,15
5,7,Cc1cc(=O)c2c(O)c(CN3CCCC3)c(O)c([C@H]3CCN(C)C[C@H]3O)c2o1,10,12,28,22,38
0,5,CCOC(=O)N1CCN(Cc2c(O)c([C@H]3CCN(C)C[C@H]3O)c3oc(C)cc(=O)c3c2O)CC1,1,31,4,18,16
4,0,CCN(CC)Cc1c(O)c([C@H]2CCN(C)C[C@H]2O)c2oc(C)cc(=O)c2c1O,2,24,27,17,47
8,7,Cc1cc(=O)c2c(O)cc(OCc3ccco3)c([C@H]3CCN(C)C[C@H]3O)c2o1,14,6,7,17,32
5,0,Cc1cc(=O)c2c(O)c(CN3CCCC3CO)c(O)c([C@H]3CCN(C)C[C@H]3O)c2o1 (stereo partly specified),15,22,13,19,33
0,0,Cc1oc2c([C@H]3CCN(C)C[C@H]3O)c(O)cc(O)c2c(=O)c1C(O)c1c(F)cccc1Cl (stereo partly specified),0,41,41,18,49
2,0,CCOc1ccc(Br)c(C(O)c2c(C)oc3c([C@H]4CCN(C)C[C@H]4O)c(O)cc(O)c3c2=O)c1 (stereo partly specified),0,9,4,5,2
0,0,Cc1oc2c([C@H]3CCN(C)C[C@H]3O)c(O)cc(O)c2c(=O)c1C(O)c1ccc(Cl)cc1 (stereo partly specified),41,6,15,3,2
0,10,Cc1cc(=O)c2c(O)cc(OCc3ccccc3)c([C@H]3CCN(C)C[C@H]3O)c2o1,41,1,14,18,24

# Source: ChEMBL document CHEMBL4043283, “Discovery and Preclinical Development of IIIM-290, an Orally Active Potent Cyclin-Dependent Kinase Inhibitor” (J Med Chem, 2018)
